# Experimental data from ChEMBL document CHEMBL1122132, “Synthesis, 470-MHz 1H NMR spectra, and activity of delactonized derivatives of the anticancer drug etoposide” (1982).
# Key:
# Format in all cases: functional
# Mus musculus [1] = experiment: Percent increase in life span of mouse leukemia L1210 system at a dose of 30 mg/kg
# L1210 [2] = experiment: In vitro cytotoxic activity tested in mouse leukemia L1210 cells at a dose of 5.0 ug/mL; details: read-out: Survival
# Summary of the method: (§1)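 Continuous mouse L1210 leukemia cell line exposed to 0.5, 5.0 or 50.0 μg/mL in a soft agar clonogenic assay. Colony survival is expressed as % of untreated control, with control set at 100.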
# Mus musculus [3] = experiment: Percent increase in life span of mouse leukemia L1210 system at a dose of 45 mg/kg
# Mus musculus [4] = experiment: Percent increase in life span of mouse leukemia L1210 system at a dose of 60 mg/kg
# L1210 [5] = experiment: In vitro cytotoxic activity tested in mouse leukemia L1210 cells at a dose of 50.0 ug/mL; details: read-out: Survival; summary of the method: as §1
# L1210 [6] = experiment: In vitro cytotoxic activity tested in mouse leukemia L1210 cells at a dose of 0.5 ug/mL; details: read-out: Survival; summary of the method: as §1
compound,measurement,setting,value
COc1cc([C@@H]2c3cc4c(cc3[C@@H](O[C@@H]3O[C@@H]5CO[C@@H](C)O[C@H]5[C@H](O)[C@H]3O)[C@@H](CO)[C@@H]2CO)OCO4)cc(OC)c1O,ILS at 30 mg/kg,Mus musculus [1],0%
same,viability at 5 µg/mL,L1210 [2],221%
same,ILS at 45 mg/kg,Mus musculus [3],0%
same,ILS at 60 mg/kg,Mus musculus [4],5%
same,viability at 50 µg/mL,L1210 [5],43%
COc1cc([C@@H]2c3cc4c(cc3[C@@H](O[C@@H]3O[C@@H]5CO[C@@H](C)O[C@H]5[C@H](O)[C@H]3O)[C@H]3COC[C@H]23)OCO4)cc(OC)c1O,ILS at 30 mg/kg,Mus musculus [1],10%
same,viability at 5 µg/mL,L1210 [2],0%
same,ILS at 45 mg/kg,Mus musculus [3],25%
same,ILS at 60 mg/kg,Mus musculus [4],30%
same,viability at 0.5 µg/mL,L1210 [6],165%
same,viability at 50 µg/mL,L1210 [5],0%
COc1cc([C@@H]2c3cc4c(cc3[C@@H](O[C@@H]3O[C@@H]5CO[C@@H](C)O[C@H]5[C@H](O)[C@H]3O)[C@H]3COC(=O)[C@H]23)OCO4)cc(OC)c1O [ETOPOSIDE],ILS at 30 mg/kg,Mus musculus [1],110%
same,viability at 5 µg/mL,L1210 [2],1%
same,ILS at 60 mg/kg,Mus musculus [4],103%
same,viability at 0.5 µg/mL,L1210 [6],0%
same,viability at 50 µg/mL,L1210 [5],0%
